Laboratory results: ChEMBL document CHEMBL4706580, “4-Amino-1,2,4-triazole-3-thione-derived Schiff bases as metallo-β-lactamase inhibitors” (Eur J Med Chem, 2020)
Calls of active or inactive are those of the source. The rule behind the calls is not given here.

How the values were obtained:
[1] = Binding affinity to beta-lactamase VIM-2 expressed in Escherichia coli BL21(DE3) assessed as association constant at 25 degC by isothermal titration calorimetry
In short: (§1)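 VIM-2 (19 μM) in 10 mM HEPES-NaOH, 0.15 M NaCl, 50 μM ZnSO4, pH 7.5, DMSO matched to ligand (1-2% final). One 0.5 μl then 19 × 2 μl injections of compound (200-400 μM), 150 s apart, 25 °C. Buffer dilution heats subtracted; nonlinear least-squares fit for n, Ka, ΔH; compound concentration adjusted in fitting so n ≈ 1.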

[2] = Binding affinity to beta-lactamase VIM-2 expressed in Escherichia coli BL21(DE3) assessed as dissociation constant at 25 degC by isothermal titration calorimetry; in short: as §1
[3] = Binding affinity to beta-lactamase VIM-2 expressed in Escherichia coli BL21(DE3) assessed as change in entropy at 25 degC by isothermal titration calorimetry; in short: as §1
[4] = Inhibition of beta-lactamase VIM-2 (unknown origin) expressed in Escherichia coli LZ2310 assessed as potentiation of cefoxitin antibacterial activity by measuring cefoxitin induced diameter of inhibition zone at 320 uM incubated for 18 hrs by disk diffusion method (reference value: 14 mm)
In short: (§2)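 Efflux-deficient E. coli LZ2310 (NorE, MdfA, AcrA knocked out) carrying pLB-II with the cloned MBL gene. Mueller-Hinton, CLSI disk diffusion; antibiotic disks (30 µg cefoxitin for VIM-2, 10 µg ampicillin for VIM-4, 30 µg ceftazidime for NDM-1/IMP-1) loaded with inhibitor in DMSO (≤15 µL). Zone diameter after 18 h, 35 ± 1 °C; DMSO and 220 µg EDTA controls. Triplicate.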

[5] = Binding affinity to beta-lactamase VIM-2 expressed in Escherichia coli BL21(DE3) assessed as Gibbs free energy at 25 degC by isothermal titration calorimetry; in short: as §1
[6] = Binding affinity to beta-lactamase VIM-2 expressed in Escherichia coli BL21(DE3) assessed as change in enthalpy at 25 degC by isothermal titration calorimetry; in short: as §1
[7] = Inhibition of beta-lactamase CphA (unknown origin) expressed in Escherichia coli BL21(DE3) using imipenem as substrate by measuring substrate hydrolysis by spectrophotometric analysis
In short: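 Enzyme 0.2–0.8 nM in 15 mM cacodylate pH 6.5, no added zinc, pre-incubated 30 min at 21 °C with inhibitor (100 μM screen). Imipenem substrate added from 10 mM stock; hydrolysis at 300 nm, 30 °C. Residual activity vs three uninhibited samples; Ki (1–100 μM inhibitor) by Hanes linearization, competitive model. Triplicate.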

[8] = Inhibition of beta-lactamase IMP-1 (unknown origin) expressed in Escherichia coli BL21(DE3) using imipenem as substrate by measuring substrate hydrolysis by spectrophotometric analysis
In short: (§3)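 Purified enzyme (overproduced in E. coli BL21(DE3), pET-9a; ion-exchange and gel filtration), 1-70 nM final. Reporter substrate 150 μM imipenem, read at 300 nm, 30 °C, 50 mM HEPES pH 7.5. Single-point screen at 100 or 200 μM; Ki from v0/vi vs [I] (0.5–1,000 μM final) assuming competitive inhibition, or Dixon plot. Triplicate.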

[9] = Inhibition of beta-lactamase VIM-2 (unknown origin) expressed in Escherichia coli XL-1 assessed as potentiation of cefoxitin antibacterial activity by measuring cefoxitin induced diameter of inhibition zone at 320 uM incubated for 18 hrs by disk diffusion method (reference value: 8 mm)
In short: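 Wild-type efflux E. coli XL-1 Blue transformed with pLB-II-VIM-2. Mueller-Hinton disk diffusion per CLSI, 30 µg cefoxitin disks loaded with inhibitor dissolved in DMSO (≤15 µL). Growth-inhibition zone measured after 18 h at 35 ± 1 °C; DMSO negative and 220 µg EDTA positive controls. Triplicate.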

[10] = Inhibition of beta-lactamase NDM1 (unknown origin) expressed in Escherichia coli BL21(DE3) using cefotaxime/nitrocefin as substrate by measuring substrate hydrolysis by spectrophotometric analysis
In short: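 His-tagged enzyme from E. coli BL21(DE3) pET-15b, affinity-purified, 1-70 nM final. Reporter substrate 120 μM cefotaxime (260 nm) or 100 μM nitrocefin (482 nm), 30 °C, 50 mM HEPES pH 7.5. Inhibitor 0.5–1,000 μM final; competitive Ki from v0/vi vs [I] slope or Dixon plot. Triplicate.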

[11] = Inhibition of beta-lactamase VIM2 (unknown origin) expressed in Escherichia coli BL21(DE3) using imipenem as substrate by measuring substrate hydrolysis by spectrophotometric analysis; in short: as §3
[12] = Inhibition of beta-lactamase VIM4 (unknown origin) expressed in Escherichia coli BL21(DE3) using imipenem as substrate by measuring substrate hydrolysis by spectrophotometric analysis; in short: as §3
[13] = Inhibition of beta-lactamase L1 (unknown origin) expressed in Escherichia coli BL21(DE3) using nitrocefin as substrate by measuring substrate hydrolysis preincubated for 30 mins by spectrophotometric analysis
In short: (§4)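 Enzyme 0.2–0.8 nM in 25 mM HEPES pH 7.5 with 50 μM ZnCl2 final, pre-incubated 30 min at 21 °C with inhibitor (100 μM screen). Nitrocefin 100 μM final, read at 482 nm, 30 °C. Residual activity vs three uninhibited samples; Ki (1–100 μM inhibitor) from Hanes linearization, competitive model. Triplicate.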

[14] = Inhibition of beta-lactamase IMP-1 (unknown origin) expressed in Escherichia coli LZ2310 assessed as potentiation of ceftazidime antibacterial activity by measuring ceftazidime induced diameter of inhibition zone at 320 uM incubated for 18 hrs by disk diffusion method (reference value: 9 mm); in short: as §2
[15] = Inhibition of beta-lactamase IMP-1 (unknown origin) expressed in Escherichia coli BL21(DE3) using imipenem as substrate by measuring substrate hydrolysis at 200 uM by spectrophotometric analysis; in short: as §3
[16] = Inhibition of beta-lactamase IMP-1 (unknown origin) expressed in Escherichia coli BL21(DE3) using imipenem as substrate by measuring substrate hydrolysis at 100 uM by spectrophotometric analysis; in short: as §3
[17] = Inhibition of beta-lactamase NDM1 (unknown origin) expressed in Escherichia coli BL21(DE3) using cefotaxime/nitrocefin as substrate by measuring substrate hydrolysis at 200 uM by spectrophotometric analysis
[18] = Inhibition of beta-lactamase NDM1 (unknown origin) expressed in Escherichia coli BL21(DE3) using cefotaxime/nitrocefin as substrate by measuring substrate hydrolysis at 100 uM by spectrophotometric analysis
[19] = Inhibition of beta-lactamase L1 (unknown origin) expressed in Escherichia coli BL21(DE3) using nitrocefin as substrate by measuring substrate hydrolysis at 100 uM preincubated for 30 mins by spectrophotometric analysis; in short: as §4
[20] = Inhibition of beta-lactamase VIM2 (unknown origin) expressed in Escherichia coli BL21(DE3) using imipenem as substrate by measuring substrate hydrolysis at 100 uM by spectrophotometric analysis; in short: as §3
[21] = Inhibition of beta-lactamase VIM4 (unknown origin) expressed in Escherichia coli BL21(DE3) using imipenem as substrate by measuring substrate hydrolysis at 100 uM by spectrophotometric analysis; in short: as §3
[22] = Inhibition of beta-lactamase L1 (unknown origin) expressed in Escherichia coli BL21(DE3) using nitrocefin as substrate by measuring substrate hydrolysis at 200 uM preincubated for 30 mins by spectrophotometric analysis
[23] = Inhibition of beta-lactamase VIM4 (unknown origin) expressed in Escherichia coli BL21(DE3) using imipenem as substrate by measuring substrate hydrolysis at 200 uM by spectrophotometric analysis; in short: as §3
[24] = Inhibition of beta-lactamase VIM2 (unknown origin) expressed in Escherichia coli BL21(DE3) using imipenem as substrate by measuring substrate hydrolysis at 200 uM by spectrophotometric analysis; in short: as §3
[25] = Inhibition of beta-lactamase VIM-2 (unknown origin) expressed in Escherichia coli LZ2310 assessed as potentiation of cefoxitin antibacterial activity by measuring cefoxitin induced diameter of inhibition zone at 80 uM incubated for 18 hrs by disk diffusion method (reference value: 14 mm); in short: as §2
[26] = Inhibition of beta-lactamase NDM-1 (unknown origin) expressed in Escherichia coli LZ2310 assessed as potentiation of ceftazidime antibacterial activity by measuring ceftazidime induced diameter of inhibition zone at 80 uM incubated for 18 hrs by disk diffusion method (reference value: 15 mm); in short: as §2

| inhibition zone (IZ) [4] [mm] | inhibition zone (IZ) [9] [mm] | inhibition zone (IZ) [14] [mm] | inhibition [18] | inhibition [19] | inhibition [22] | Structure (SMILES) | Ki [8] [µM] | Ki [10] [µM] | Ki [11] [µM] | Ki [12] [µM] | further results |
| --- | --- | --- | --- | --- | --- | --- | --- | --- | --- | --- | --- |
| 15 | 9 | 9 | – | – | – | O=C(O)c1ccccc1/C=N/n1c(-c2cccc(-c3ccccc3)c2)n[nH]c1=S | 17.7 | 4.2 | 0.2 | 0.04 | Ka [1]: 1.5 10^7/M; Kd [2]: 0.068 µM; -TdeltaS [3]: 2.6 kcal/mol; deltaG [5]: -9.8 kcal/mol; deltaH [6]: -7.2 kcal/mol; Ki [7]: 4 µM; Ki [13]: 0.6 µM |
| 17 | 10 | 12 | inactive | 40% | – | O=C(O)c1ccccc1/C=N/n1c(-c2ccccc2O)n[nH]c1=S | – | – | 2.2 | 3 | inhibition [15]: inactive; inhibition [16]: inactive; inhibition [17]: inactive |
| 16 | 10 | 11 | 64% | inactive | inactive | S=c1[nH]nc(-c2ccc(-c3ccccc3)cc2)n1/N=C/c1ccc(OCc2ccccc2)cc1 | 11.4 | – | – | – | inhibition [20]: inactive; inhibition [21]: inactive; inhibition [23]: inactive; inhibition [24]: inactive |
| – | – | – | – | inactive | inactive | Oc1ccc(/C=N/n2c(-c3ccccc3-c3ccccc3)n[nH]c2=S)c(O)c1 | 12 | 6.4 | 4.5 | 9 | inhibition zone (IZ) [25]: 14 mm; inhibition zone (IZ) [26]: 15 mm |
